In ChEMBL document CHEMBL5543089, “Discovery of a novel, highly potent EZH2 PROTAC degrader for targeting non-canonical oncogenic functions of EZH2” (Eur J Med Chem, 2024) one finds IC50 and Activity data, which are given here for eleven compounds.

Active and inactive are the calls of the source. No cut-off for these calls is given here. A value given as a limit tells only on which side of the number the result lay.

Usually IC50 stands for the point on the concentration scale where inhibition reaches its midpoint.

The test system of one experiment is EOL1. The experiment is described as follows: Anti-proliferative activity against human EOL1 cells assessed as cell viability measured after 5 days incubation by CCK-8 assay. Particulars: EOL1, 120 h. Format: functional, cell-based. The method in brief: (§1)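 Cells plated at 3,000–10,000 per well and exposed to serial dilutions for 5 days at 37 °C. CCK-8 (1x) was added for 2–4 h, with absorbance read at 450 nm against a 690 nm reference. IC50 was taken from curve fits. Leukemia lines were grown in RPMI-1640, K562 in IMDM and MDA-MB-468 in DMEM, all with 10 % FBS. Values are means ± SD of two biological experiments (three for BT549 and MDA-MB-468).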
(In general: Tetrazolium dyes change colour on reduction, which living cells bring about.)

The test system of the next experiment is MV4-11. The experiment is described as follows: Anti-proliferative activity against human MV4-11 cells assessed as cell viability measured after 5 days incubation by CCK-8 assay. The experiment is classed as functional, cell-based. The following applies: MV4-11, 120 h. The method in brief: as §1
In the next experiment the test system is RS4-11. The experiment in a line: Anti-proliferative activity against human RS4-11 cells assessed as cell viability measured after 5 days incubation by CCK-8 assay. Format: functional, cell-based. Particulars: RS4-11, 120 h. The method in brief: as §1
Experiment [1] concerns the target T1, von Hippel-Lindau disease tumor suppressor/Histone-lysine N-methyltransferase EZH2 (Homo sapiens, UniProt Q15910+P40337). The experiment is described as follows: PROTAC activity at VHL/EZH2 degradation in hMLLr AML cell line EOL1 cells assessed as protein degradation at 0.1 to 1 uM measured after 24 hrs by Western blot analysis. Format: cell-based. The following applies: dose 0.1-1 µM. The method in brief:
(§2)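 Cells were seeded at 0.5–2 million per well and treated for 24 h, or for the stated times at 300 nM in the time course. Lysis was in RIPA with protease inhibitors; ~10 μg protein was run on SDS-PAGE and blotted to PVDF. Detection used fluorescent immunoblotting for EZH2, EED and SUZ12, with β-actin as loading control. Blots are representative of two biological experiments.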
(In general: In western blotting, separated proteins are transferred to a membrane and probed.)

The subject of a further experiment is BT-549. The experiment in a line: Anti-proliferative activity against human BT-549 cells assessed as cell growth inhibition measured after 5 days incubation by CCK-8 assay. Format: functional, cell-based. The following applies: BT-549, 120 h. The method in brief:
as §1

The next experiment has as its system MDA-MB-468. The experiment is described as follows: Anti-proliferative activity against human MDA-MB-468 cells assessed as cell growth inhibition measured after 5 days incubation by CCK-8 assay. The experiment is classed as functional, cell-based. Particulars: MDA-MB-468, 120 h. An outline of the steps: as §1
The target in experiment [2] is T1, von Hippel-Lindau disease tumor suppressor/Histone-lysine N-methyltransferase EZH2. The experiment is described as follows: PROTAC activity at VHL/EZH2 degradation in hMLLr AML cell line EOL1 cells assessed as protein degradation at 0.1 uM measured after 24 hrs by Western blot analysis. The experiment is classed as cell-based. The method in brief: as §2
For experiment [3] the target is unchanged. The experiment is described as follows: PROTAC activity at VHL/EZH2 degradation in hMLLr AML cell line EOL1 cells assessed as protein degradation at 1 uM measured after 24 hrs by Western blot analysis. The experiment is classed as cell-based. An outline of the steps: as §2

T1 sequence (P40337 whole entry, looked up): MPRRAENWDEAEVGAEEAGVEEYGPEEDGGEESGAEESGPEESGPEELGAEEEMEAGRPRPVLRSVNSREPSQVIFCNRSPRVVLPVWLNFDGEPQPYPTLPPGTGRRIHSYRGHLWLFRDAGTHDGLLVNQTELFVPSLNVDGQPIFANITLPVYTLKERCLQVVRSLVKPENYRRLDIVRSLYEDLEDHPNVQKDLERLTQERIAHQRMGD
T1 sequence (Q15910 whole entry, looked up): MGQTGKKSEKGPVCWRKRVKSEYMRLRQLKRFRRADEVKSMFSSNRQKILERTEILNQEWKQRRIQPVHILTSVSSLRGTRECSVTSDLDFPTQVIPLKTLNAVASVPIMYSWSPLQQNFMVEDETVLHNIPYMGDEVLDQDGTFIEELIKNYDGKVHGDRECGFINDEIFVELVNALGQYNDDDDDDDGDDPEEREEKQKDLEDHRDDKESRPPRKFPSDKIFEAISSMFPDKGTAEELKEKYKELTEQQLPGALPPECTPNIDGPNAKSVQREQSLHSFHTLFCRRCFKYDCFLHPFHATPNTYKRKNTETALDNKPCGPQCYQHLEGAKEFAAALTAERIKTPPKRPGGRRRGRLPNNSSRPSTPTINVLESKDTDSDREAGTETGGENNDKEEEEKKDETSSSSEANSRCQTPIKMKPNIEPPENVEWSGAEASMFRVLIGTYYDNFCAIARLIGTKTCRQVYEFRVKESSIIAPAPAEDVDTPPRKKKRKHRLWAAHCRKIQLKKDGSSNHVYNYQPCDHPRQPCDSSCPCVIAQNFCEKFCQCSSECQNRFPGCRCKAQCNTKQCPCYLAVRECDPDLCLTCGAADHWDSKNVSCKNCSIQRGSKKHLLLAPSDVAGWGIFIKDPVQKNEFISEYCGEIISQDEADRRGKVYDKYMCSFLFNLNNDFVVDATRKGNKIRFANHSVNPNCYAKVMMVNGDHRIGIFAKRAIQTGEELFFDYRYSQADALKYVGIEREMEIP

Take `CCN(c1cc(-c2ccc(CN3CCN(CCCCCCCOc4cccc5c4C(=O)N(C4CCC(=O)NC4=O)C5=O)CC3)cc2)cc(C(=O)NCc2c(C)cc(C)[nH]c2=O)c1C)C1CCOCC1` (stereo unspecified): the IC50 with EOL1 stood at 3.7 µM; with MV4-11, 5.5 µM; with RS4-11, 5 µM. In the case of `CCN(c1cc(-c2ccc(CN3CCN(CCC(=O)NCCCCCCCCC(=O)N[C@H](C(=O)N4C[C@H](O)C[C@H]4C(=O)NCc4ccc(-c5scnc5C)cc4)C(C)(C)C)CC3)cc2)cc(C(=O)NCc2c(C)cc(C)[nH]c2=O)c1C)C1CCOCC1`, in experiment [1], the result was Active. Still for that read-out and setting: for `CCN(c1cc(-c2ccc(CN3CCN(CCC(=O)NCCCCCCC(=O)N[C@H](C(=O)N4C[C@H](O)C[C@H]4C(=O)NCc4ccc(-c5scnc5C)cc4)C(C)(C)C)CC3)cc2)cc(C(=O)NCc2c(C)cc(C)[nH]c2=O)c1C)C1CCOCC1` the value was “inactive”. Consider `CCN(c1cc(-c2ccc(OCCCOCC(=O)N[C@H](C(=O)N3C[C@H](O)C[C@H]3C(=O)NCc3ccc(-c4scnc4C)cc3)C(C)(C)C)cc2)cc(C(=O)NCc2c(C)cc(C)[nH]c2=O)c1C)C1CCOCC1`, for which the IC50 is 5.4 µM in the experiment with EOL1, above 10 µM in the experiment with MV4-11 and 4.07 µM in the experiment on RS4-11.

Consider `CCN(c1cc(-c2ccc(CN3CCN(C(=O)CCCCCCCC(=O)N[C@H](C(=O)N4C[C@H](O)C[C@H]4C(=O)NCc4ccc(-c5scnc5C)cc4)C(C)(C)C)CC3)cc2)cc(C(=O)NCc2c(C)cc(C)[nH]c2=O)c1C)C1CCOCC1`, for which the figures for the IC50 in the experiment with EOL1, in the experiment on MV4-11 and with RS4-11 were 0.42 µM, 1 µM and 1.4 µM, respectively.

Take `CCN(c1cc(-c2ccc(CN3CCOCC3)cc2)cc(C(=O)NCc2c(C)cc(C)[nH]c2=O)c1C)C1CCOCC1` [TAZEMETOSTAT]: the IC50 is above 10 µM with BT-549 and above 2.5 µM in the experiment on MDA-MB-468.

As for `CCN(c1cc(-c2ccc(CN3CCN(CCC(=O)NCCCCCCCCCC(=O)N[C@H](C(=O)N4C[C@H](O)C[C@H]4C(=O)NCc4ccc(-c5scnc5C)cc4)C(C)(C)C)CC3)cc2)cc(C(=O)NCc2c(C)cc(C)[nH]c2=O)c1C)C1CCOCC1`, the Activity in experiment [2] is 100%. Besides, the outcome in experiment [3] was Active. `Cc1cc(C)c(CNC(=O)c2cc(-c3ccc(N4CCN(CCCCCCCCCc5cn(CCOCCOCCOCCOCCOCCOCCNc6cccc7c6C(=O)N(C6CCC(=O)NC6=O)C7=O)nn5)CC4)nc3)cc3c2cnn3C(C)C)c(=O)[nH]1` (stereo unspecified): the figures for the IC50 with EOL1, with MV4-11 and in the experiment on RS4-11 were 1 µM, 0.46 µM and 0.65 µM, respectively. Turning to `CCN(c1cc(-c2ccc(CN3CCN(CCC(=O)NCCCCCC(=O)N[C@H](C(=O)N4C[C@H](O)C[C@H]4C(=O)NCc4ccc(-c5scnc5C)cc4)C(C)(C)C)CC3)cc2)cc(C(=O)NCc2c(C)cc(C)[nH]c2=O)c1C)C1CCOCC1`, the result in experiment [1] was inactive. Turning to `CCN(c1cc(-c2ccc(CN3CCN(CCC(=O)NCCCCCCCC(=O)N[C@H](C(=O)N4C[C@H](O)C[C@H]4C(=O)NCc4ccc(-c5scnc5C)cc4)C(C)(C)C)CC3)cc2)cc(C(=O)NCc2c(C)cc(C)[nH]c2=O)c1C)C1CCOCC1`, the result in experiment [1] was Active. On the same count and under the same terms, for `CCN(c1cc(-c2ccc(CN3CCN(CCC(=O)NCCCCC(=O)N[C@H](C(=O)N4C[C@H](O)C[C@H]4C(=O)NCc4ccc(-c5scnc5C)cc4)C(C)(C)C)CC3)cc2)cc(C(=O)NCc2c(C)cc(C)[nH]c2=O)c1C)C1CCOCC1` the value was “inactive”.
